# Source: ChEMBL document CHEMBL1127497, “Studies on antiulcer drugs. 7. 2-Guanidino-4-pyridylthiazoles as histamine H2-receptor antagonists with potent gastroprotective effects against nonsteroidal antiinflammatory drug-induced injury” (J Med Chem, 1994)
# Tests used:
# [1] = tested on: Canis familiaris; experiment: Evaluated against tetragastrin stimulated gastric acid secretion in conscious Hiedenhain-pouch dogs at a dose of 0.32 mg/kg, po; format: functional; details: Canis lupus familiaris, Stomach
# Procedure, shortened: (§1)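 Beagle Heidenhain-pouch dogs, 8–13 kg, oral dosing. Acid concentration titrated to pH 7 with 0.1 N NaOH; total acid output is volume × concentration. Change is relative to predosing output. ED50 by probit from three or four doses, three or four dogs per dose.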
# [2] = target: Histamine H2 receptor (Cavia porcellus) (UniProt P47747); experiment: H2 receptor antagonistic activity against histamine stimulated chronotropic response in isolated guinea pig right atrium at 1x10E-6 g/mL.; format: functional, tissue-based; details: Cardiac atrium
# Procedure, shortened: (§2)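 Guinea pig atrial strip under 0.3–0.6 g tension in Tyrode solution, 30 °C, gassed with 95% O2-5% CO2. Beating rate recorded. Histamine HCl 1 × 10-6 g/mL given; after washout, test compound added (single-concentration screen 1 × 10-6 g/mL) and histamine response compared before and 30 min after dosing. IC50 from three doses by probit analysis, three atria per dose.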
# [3] = tested on: Rattus norvegicus; experiment: Inhibition of aspirin induced gastric lesions in rats after peroral dose of 32 mg/kg; format: functional; details: Stomach, route oral
# Procedure, shortened: (§3)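 Male SD rats (~200 g), fasted 24 h. Test compound given orally in 0.1% MC, then aspirin 200 mg/kg in 0.2 N HCl/0.1% MC (10 mL/kg) orally 30 min later. Rats killed 1 h after aspirin. Ulcer index is the summed lesion length (mm); % inhibition is relative to controls. Seven rats per group for screening; ED50 by probit from three doses, ten rats per dose.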
# [4] = tested on: Rattus norvegicus; experiment: Inhibition of histamine stimulated gastric acid secretion in lumen perfused anaesthetized rats after 1 mg/kg intravenous dose; format: functional; details: Stomach
# Procedure, shortened: (§4)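 Male SD rats (~250 g), fasted 24 h, urethane 1.25 g/kg ip. Stomach lumen perfused with saline; perfusate titrated with 25 mM NaOH. Histamine infused iv at 3 mg/kg/h. At plateau, compound given iv at 1 mg/kg. Result expressed as maximal inhibition of acid output; n = 2.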
# [5] = target: Histamine H2 receptor (Cavia porcellus, UniProt P47747); experiment: Compound was tested for H2 receptor antagonistic activity against histamine stimulated chronotropic response in isolated guinea pig right atrium; format: functional, tissue-based, Cardiac atrium; procedure, shortened: as §2
# [6] = tested on: Canis familiaris; experiment: Effective dose against tetragastrin stimulated gastric acid secretion in conscious Hiedenhain-pouch dogs after peroral administration; format: functional; details: Canis lupus familiaris, Stomach, po; procedure, shortened: as §1
# [7] = tested on: Rattus norvegicus; experiment: Effective dose against indomethacin induced gastric lesions in rats after peroral administration; format: functional; details: Stomach, po
# Procedure, shortened: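 Male SD rats (~200 g), fasted 24 h, dosed orally with test compound in 0.1% MC, ten per group. Indomethacin 5 mg/kg in 0.1% MC given orally 30 min later, then 0.35 N HCl (5 mL/kg) orally after 1 h. Killed 1 h after that. Ulcer index is the summed lesion length. ED50 by probit from three doses.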
# [8] = tested on: Rattus norvegicus; experiment: Effect on gastric mucosal blood flow 15 minutes before dosing of HCl and aspirin after drug dosing at 32 mg/kg intragastrically; format: functional, Gastric mucosa; details: route intragastric
# Procedure, shortened: (§5)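 Male rats, five per group, test drug suspended in 0.1% MC given intragastrically. Aspirin 200 mg/kg in 0.2 N HCl/0.1% MC (0.2 mL) given ig 15 min later. […] Reported as mean ± SEM and % of initial.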
# [9] = tested on: Rattus norvegicus; experiment: Effect on gastric mucosal blood flow 30 minutes after administration of HCl and aspirin after drug dosing at 10 mg/kg intragastrically; format: functional, Gastric mucosa; details: route intragastric; procedure, shortened: as §5
# [10] = tested on: Rattus norvegicus; experiment: Effect on gastric mucosal blood flow 30 minutes after administration of HCl and aspirin after drug dosing at 32 mg/kg intragastrically; format: functional, Gastric mucosa; details: route intragastric; procedure, shortened: as §5
# [11] = tested on: Rattus norvegicus; experiment: Effect on gastric mucosal blood flow 60 minutes after administration of HCl and aspirin after drug dosing at 10 mg/kg intragastrically; format: functional, Gastric mucosa; details: route intragastric; procedure, shortened: as §5
# [12] = tested on: Rattus norvegicus; experiment: Effect on gastric mucosal blood flow 60 minutes after administration of HCl and aspirin after drug dosing at 32 mg/kg intragastrically; format: functional, Gastric mucosa; details: route intragastric; procedure, shortened: as §5
# [13] = tested on: Rattus norvegicus; experiment: Effect on gastric mucosal blood flow at basal value which is 15 minutes before dosing of drugs at 10 mg/kg intragastrically; format: functional, Gastric mucosa; details: route intragastric; procedure, shortened: as §5
# [14] = tested on: Rattus norvegicus; experiment: Effect on gastric mucosal blood flow 15 minutes before dosing of HCl and aspirin after drug dosing at 10 mg/kg intragastrically; format: functional, Gastric mucosa; details: route intragastric; procedure, shortened: as §5
# [15] = tested on: Rattus norvegicus; experiment: Effective dose against aspirin induced gastric lesions in rats after peroral administration; format: functional; details: Stomach, po; procedure, shortened: as §3
# [16] = tested on: Rattus norvegicus; experiment: Effect on gastric mucosal blood flow at basal value which is 15 minutes before dosing of drugs at 32 mg/kg intragastrically; format: functional, Gastric mucosa; details: route intragastric; procedure, shortened: as §5
# [17] = tested on: Rattus norvegicus; experiment: Evaluated for inhibition of basal gastric acid secretion in pyolus-ligated rats after intraduodenal administration; details: Stomach, id
# [18] = tested on: Canis familiaris; experiment: Evaluated against tetragastrin stimulated gastric acid secretion in conscious Hiedenhain-pouch dogs at a dose of 0.32 mg/Kg, po; format: functional; details: Canis lupus familiaris, Stomach; procedure, shortened: as §1
# [19] = tested on: Rattus norvegicus; experiment: Effect on gastric mucosal blood flow 30 minutes after administration of HCl and aspirin after drug dosing at 100 mg/kg intragastrically; format: functional, Gastric mucosa; details: route intragastric; procedure, shortened: as §5
# [20] = tested on: Rattus norvegicus; experiment: Effect on gastric mucosal blood flow 60 minutes after administration of HCl and aspirin after drug dosing at 100 mg/kg intragastrically; format: functional, Gastric mucosa; details: route intragastric; procedure, shortened: as §5
# [21] = tested on: Rattus norvegicus; experiment: Effect on gastric mucosal blood flow at basal value which is 15 minutes before dosing of drugs at 100 mg/kg intragastrically; format: functional, Gastric mucosa; details: route intragastric; procedure, shortened: as §5
# [22] = tested on: Rattus norvegicus; experiment: Effect on gastric mucosal blood flow 15 minutes before dosing of HCl and aspirin after drug dosing at 100 mg/kg intragastrically; format: functional, Gastric mucosa; details: route intragastric; procedure, shortened: as §5
# [23] = tested on: Rattus norvegicus; experiment: Evaluated against histamine stimulated gastric acid secretion in lumen perfused anaesthetized rats after 1 mg/kg intravenous dose; format: functional; details: Stomach; procedure, shortened: as §4
# [24] = tested on: Rattus norvegicus; experiment: Evaluated for inhibition of basal gastric acid secretion on pyolus-ligated rats after intraduodenal administration; details: Stomach, id
# Histamine H2 receptor (Cavia porcellus), sequence (P47747 whole entry): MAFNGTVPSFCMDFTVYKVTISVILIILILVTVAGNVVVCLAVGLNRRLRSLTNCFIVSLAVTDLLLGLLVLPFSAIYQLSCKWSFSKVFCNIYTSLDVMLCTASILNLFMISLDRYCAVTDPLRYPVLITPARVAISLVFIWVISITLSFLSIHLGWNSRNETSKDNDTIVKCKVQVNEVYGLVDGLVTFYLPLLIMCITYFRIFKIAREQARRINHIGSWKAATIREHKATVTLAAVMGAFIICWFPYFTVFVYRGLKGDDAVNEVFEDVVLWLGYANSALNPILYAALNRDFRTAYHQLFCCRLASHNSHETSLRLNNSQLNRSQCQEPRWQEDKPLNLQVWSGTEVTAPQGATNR
# Histamine H2 receptor, sequence (P47747 whole entry): as above
inhibition [2],SMILES,inhibition in vivo at 32 mg/kg [3],inhibition in vivo at 1 mg/kg [4],also measured
62%,CC(C)C(=O)NCc1cccc(-c2csc(N=C(N)N)n2)n1,65%,21%,–
72%,CCC(=O)NCc1cccc(-c2csc(N=C(N)N)n2)n1,70%,81%,inhibition in vivo at 0.32 mg/kg [1]: 50%
50%,CS(=O)(=O)NCc1cccc(-c2csc(N=C(N)N)n2)n1,60%,46%,–
37%,CSCC(=O)NCc1cccc(-c2csc(N=C(N)N)n2)n1,80%,4%,–
52%,CCNC(=O)NCc1cccc(-c2csc(N=C(N)N)n2)n1,34%,91%,–
29%,C/N=C(/NCc1cccc(-c2csc(N=C(N)N)n2)n1)NS(C)(=O)=O,10%,24%,–
66%,CC(=O)NCc1cccc(-c2csc(N=C(N)N)n2)n1.Cl,68%,82%,inhibition in vivo at 0.32 mg/kg [1]: 95%; ED50 [6]: 0.063 mg/kg; IC50 [5]: 1300 nM; ED50 [7]: 6.5 mg/kg; Flow rate [8]: 65.3 ml min-1 100g-1; Flow rate [9]: 67.9 ml min-1 100g-1; Flow rate [10]: 63.1 ml min-1 100g-1; Flow rate [11]: 61 ml min-1 100g-1; Flow rate [12]: 60.4 ml min-1 100g-1; Flow rate [13]: 70.4 ml min-1 100g-1; Flow rate [14]: 70.2 ml min-1 100g-1; ED50 [15]: 13.3 mg/kg; Flow rate [16]: 58.9 ml min-1 100g-1; ED50 [17]: 12.6 mg/kg
86%,CNC(=O)NCc1cccc(-c2csc(N=C(N)N)n2)n1,57%,79%,–
82%,CCCNC(=O)NCc1cccc(-c2csc(N=C(N)N)n2)n1,42%,90%,–
-14%,CN/C(=C\[N+](=O)[O-])NCc1cccc(-c2csc(N=C(N)N)n2)n1,-27%,18%,–
43%,C/N=C(\NC#N)NCc1cccc(-c2csc(N=C(N)N)n2)n1,37%,15%,–
100%,N=C(N)Nc1nc(-c2cccc(CNC(N)=O)n2)cs1,34%,98%,inhibition in vivo at 0.32 mg/kg [1]: 78%
4%,CCS(=O)(=O)N/C=N\Cc1cccc(-c2csc(N=C(N)N)n2)n1,1%,-18%,–
25%,CCCC(=O)NCc1cccc(-c2csc(N=C(N)N)n2)n1,56%,71%,–
3%,CC(=O)NCCc1cccc(-c2csc(N=C(N)N)n2)n1,31%,58%,–

# Further lines, the compound ahead of its results:
SMILES,inhibition [2],inhibition in vivo at 32 mg/kg [3],inhibition in vivo at 1 mg/kg [4],also measured
N=C(N)Nc1nc(-c2cccc(CNC(=O)C3CCCCCC3)n2)cs1,13%,93%,43%,inhibition in vivo at 0.32 mg/kg [1]: 67%
N=C(N)Nc1nc(-c2cccc(CNC(=O)C3CCC3)n2)cs1,2%,82%,61%,–
N=C(N)Nc1nc(-c2cccc(CNC(=O)C3CCCC3)n2)cs1,32%,92%,67%,inhibition in vivo at 0.32 mg/kg [1]: 22%
N=C(N)Nc1nc(-c2cccc(CNC=O)n2)cs1,46%,57%,83%,–
CC(C)(C)C(=O)NCc1cccc(-c2csc(N=C(N)N)n2)n1,–,58%,22%,–
CC(=O)Nc1cccc(-c2csc(N=C(N)N)n2)n1,–,43%,16%,–
CC(=O)NCc1cc(-c2csc(N=C(N)N)n2)ccn1,–,42%,40%,–
NC(N)=Nc1nc(CSCCC(N)=NS(N)(=O)=O)cs1 [FAMOTIDINE],–,–,–,IC50 [5]: 300 nM
N=C(N)Nc1nc(-c2ccc(CC(=N)NS(N)(=O)=O)o2)cs1,84%,49%,99%,inhibition in vivo at 0.32 mg/kg [1]: 92%
N=C(N)Nc1nc(-c2cccc(CNC(=O)C3CCCO3)n2)cs1 (centres undefined),7%,66%,6%,–
N=C(N)Nc1nc(-c2cccc(CNC(=O)CSCc3ccco3)n2)cs1,76%,49%,16%,–
N=C(N)Nc1nc(-c2cccc(CNC(=O)C(F)(F)F)n2)cs1,72%,43%,43%,–
NC(N)=Nc1nc(CSCC/C(N)=N/S(N)(=O)=O)cs1 [FAMOTIDINE],87%,22%,96%,inhibition in vivo at 0.32 mg/kg [1]: 96%; ED50 [6]: 0.042 mg/kg; ED50 [7]: > 100 mg/kg; Flow rate [8]: 60.5 ml min-1 100g-1; Flow rate [9]: 62.5 ml min-1 100g-1; Flow rate [10]: 46.9 ml min-1 100g-1; Flow rate [11]: 50.5 ml min-1 100g-1; Flow rate [12]: 43.4 ml min-1 100g-1; Flow rate [13]: 68.6 ml min-1 100g-1; Flow rate [14]: 73 ml min-1 100g-1; ED50 [15]: > 100 mg/kg; Flow rate [16]: 58.4 ml min-1 100g-1; ED50 [17]: 3.5 mg/kg
N=C(N)Nc1nc(-c2cccc(CC(=N)NS(N)(=O)=O)n2)cs1,–,16%,42%,–
N=C(N)Nc1nc(-c2cccc(CNC(=O)C3CC3)n2)cs1,60%,62%,91%,inhibition in vivo at 0.32 mg/kg [1]: 48%
CC(=O)NCc1cncc(-c2csc(N=C(N)N)n2)c1,22%,42%,10%,–
N=C(N)Nc1nc(-c2cccc(CNC(=O)C3CCCCC3)n2)cs1,23%,62%,23%,–
N=C(N)Nc1nc(-c2cccc(CNC(=O)c3ccco3)n2)cs1,13%,69%,34%,–
CNC(=C[N+](=O)[O-])NCCSCc1ccc(CN(C)C)o1 [RANITIDINE],44%,3%,–,inhibition in vivo at 0.32 mg/kg [18]: 41%; ED50 [6]: 0.3 mg/kg; IC50 [5]: 3400 nM; Flow rate [19]: 53.4 ml min-1 100g-1; Flow rate [20]: 55.4 ml min-1 100g-1; Flow rate [21]: 85.3 ml min-1 100g-1; Flow rate [22]: 82.3 ml min-1 100g-1; ED50 [15]: > 100 mg/kg; inhibition in vivo at 1 mg/kg [23]: 72%; ED50 [24]: 30.5 mg/kg
N=C(N)Nc1nc(-c2cccc(CNC(=O)C3CCC(=O)CC3)n2)cs1,2%,62%,37%,–
N=C(N)Nc1nc(-c2cccc(CNC(=O)C3CCOC3)n2)cs1 (centres undefined),32%,42%,51%,–
